Measurements reported in the array DNA melting data of Ke et al. (doi:10.1101/2024.01.08.574731).

Experiments:
[1] = melting temperature; fluorescence melt of hairpins on a sequencing array, two-state fit, raised by 9.35 °C to match UV melts; conditions: sodium 0.088 M
Summary of the method: (§1)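 Library hairpins on a sequenced MiSeq flow cell carried annealed Cy3 and quencher oligos, and their Cy3 fluorescence was imaged in 50 mM Na-HEPES pH 8.0 with 25 mM NaCl, in 2.5 °C steps up to 60 °C. Signals were normalised to Cy3 before quenching and to control constructs. Melting temperature and folding enthalpy were obtained from bootstrapped two-state fits, combined by inverse-variance weighting across four replicates, and the fitted temperatures were then raised by 9.35 °C to match UV melts.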

[2] = folding enthalpy; higher = less favourable; fluorescence melt of hairpins on a sequencing array, two-state fit; conditions: sodium 0.088 M
Summary of the method: as §1

Sequence	Tm [1] [°C]	folding enthalpy [2] [kcal/mol]
GCAGGGGGAAACCCTTGC (((.(((....))).)))	52.2	-30.8
GCAGGGGGAAACCTCTGC ((((.((....)).))))	55	-39.1
GCAGGTGGAAACACCCGC ((.((((....)))).))	50	-23.4
GCAGGTGGAAACACTTGC (((.(((....))).)))	51.5	-35.2
GCAGGTGGAAACGCCTGC (((((.(....).)))))	61.8	-46.6
GCAGTACCGAAAGGTTGC (((..(((....))))))	43.3	-20.4
GCAGTAGGAAACCACTGC (((((.(....).)))))	48.2	-29.2
GCAGTAGGAAACTACCAC (..((((....))))..)	19.6	-6.77
GCAGTATCGAAAGATTGC (((..(((....))))))	34.9	-20.5
GCAGTCGAAAGACCGTGC ((((((....)))..)))	38.1	-16.8
GCAGTCGAAAGACGCTGC ((((((....)))..)))	55.6	-21.6
GCAGTCGAAAGACTATGC ((((((....)))..)))	46.2	-17.8
GCAGTCGAAAGACTCTGC ((((((....)))..)))	41.8	-16.1
GCAGTCGGAAACGACCAC (..((((....))))..)	32	-8.16
GCAGTCGGAAACGACTAC (.(((((....))))).)	41.7	-13.4
GCAGTCGGAAACGGTTGC (((..((....))..)))	42.4	-25.8
GCAGTGCCGAAAGGCTGC (((..(((....))))))	49.8	-14.8
GCAGTGCGAAAGCACAGC ((.((((....)))).))	68.2	-17.1
GCAGTGCGAAAGCGTTGC (((..((....))..)))	56.2	-17.7

Sequence	Tm [1] [°C]	folding enthalpy [2] [kcal/mol]
GCAGTGCGAAAGCTCAGC ((.(.((....)).).))	49.2	-14.7
GCAGTGGGAAACCATTGC (((.(((....))).)))	50.1	-25.6
GCAGTTCGAAAGAATGC (((.(((....))))))	41.2	-21.4
GCAGTTGGAAACAACCGC ((.((((....)))).))	44.1	-23.6
GCATAAACGAAAGTTTGC (((..(((....))))))	37.4	-18.5
GCATAAGGAAACCTATGC (((((.(....).)))))	39.2	-27.1
GCATAAGGAAACTTACGC ((.((((....)))).))	31.6	-21.7
GCATACGAAAGTACGTGC ((((((....)))..)))	34.4	-18.1
GCATACGAAAGTATCTGC ((((((....)))..)))	37.9	-15.5
GCATACGAAAGTATTGC ((((((....))).)))	45.7	-25.1
GCATACTCGAAAGAGTGC (((..(((....))))))	39	-16.8
GCATAGCGAAAGCACTGC (((..((....))..)))	39.6	-13.9
GCATAGCGAAAGCGATGC ((((.((....)).))))	66.1	-30.9
GCATAGCGAAAGCTCTGC (((.(((....))).)))	49.4	-45.2
GCATAGCGAAAGCTGCGC ((..(((....)))..))	61.3	-21
GCATAGCGAAAGCTGTGC (((.(((....))).)))	59.9	-50.8
GCATAGGGAAACCTATGC (((((((....)))))))	61.7	-44.2
GCATATCGAAAGATTTGC (((.(((....))).)))	46.8	-37
